Activity calls are given as the source filed them. The calls are words filed in the database; no cut-off is given here.
Key:
[1] = target: T1, TNF receptor-associated factor 6 (Homo sapiens) (UniProt Q9Y4K3); experiment: Inhibition of TRAF6 (unknown origin)-mediated NFkappaB activation expressed in human HeLaS3 cells harboring 3kappaB-tk-luc at 10 uM preincubated for 1 hr followed by Il1alpha-stimulation and measured after 3 hrs in presence of DTT by dual-luciferase reporter gene assay relative to control; type: cell-based
T1 sequence (whole entry): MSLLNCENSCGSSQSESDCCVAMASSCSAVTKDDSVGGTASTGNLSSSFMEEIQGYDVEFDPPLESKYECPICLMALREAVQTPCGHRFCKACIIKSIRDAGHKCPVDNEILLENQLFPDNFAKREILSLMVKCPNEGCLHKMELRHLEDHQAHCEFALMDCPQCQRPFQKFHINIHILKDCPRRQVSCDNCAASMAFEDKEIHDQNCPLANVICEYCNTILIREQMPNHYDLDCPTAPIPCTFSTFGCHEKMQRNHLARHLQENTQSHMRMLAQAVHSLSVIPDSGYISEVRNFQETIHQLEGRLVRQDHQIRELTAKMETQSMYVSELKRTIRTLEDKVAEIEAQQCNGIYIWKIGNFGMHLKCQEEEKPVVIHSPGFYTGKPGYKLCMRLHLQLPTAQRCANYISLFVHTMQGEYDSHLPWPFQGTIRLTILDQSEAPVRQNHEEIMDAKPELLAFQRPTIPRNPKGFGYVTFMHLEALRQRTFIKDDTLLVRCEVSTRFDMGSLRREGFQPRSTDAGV
Procedure, shortened: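 Cells co-transfected with 3κB-tk-luc and pRL-Luc (β-actin-driven renilla), cultured 1 day, then given compound (10 μM) plus DTT (30 μM) for 1 h before IL-1α (10 ng/mL) stimulation for 3 h. Dual-luciferase read-out: κB-firefly signal normalized to renilla, reported as relative NF-κB activity.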

[2] = Prodrug conversion in human HeLaS3 assessed as NpSH formation at 10 uM; type: ADME, cell-based; conditions: hela s3, 10 µM
[3] = target: T1, TNF receptor-associated factor 6 (Homo sapiens); experiment: Inhibition of TRAF6 (unknown origin)-mediated NFkappaB activation expressed in human HeLaS3 cells harboring 3kappaB-tk-luc at 10 uM preincubated for 1 hr followed by Il1alpha-stimulation and measured after 3 hrs by dual-luciferase reporter gene assay relative to control; type: cell-based
Procedure, shortened: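 Cells co-transfected with 3κB-tk-luc (triple κB site driving firefly luciferase) and pRL-Luc (β-actin promoter driving renilla luciferase), cultured 1 day, given compound (10 μM) without DTT for 1 h, then stimulated with IL-1α (10 ng/mL) for 3 h. Lysates read by dual-luciferase assay; firefly signal normalized to renilla, expressed as relative NF-κB activity.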

HeLa S3 = experiment: Cytotoxicity against human HeLaS3 cells assessed as reduction in cell viability at 10 uM measured after 8 hrs in presence of DTT by MTT assay relative to control; type: functional
Procedure, shortened: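 Cells treated with compound at 10 μM together with DTT (30 μM), incubated 8 h, then viability read by MTT assay; shown as activity relative to control.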

| Compound | inhibition [1] | Drug metabolism [2] | inhibition [3] [%] | Activity (HeLa S3) |
| --- | --- | --- | --- | --- |
| CCCCCCCCCCCCOC(=O)Nc1cc(CNCCS)nc(CNCCS)c1 | inactive | – | – | – |
| SCCNCc1ccccn1 | inactive | – | – | – |
| CN(C)c1ccnc(CNCCS)c1 | inactive | – | – | – |
| O=[N+]([O-])c1ccccc1SSc1ccccc1[N+](=O)[O-] | – | Metabolite_Detected | – | – |
| O=C(CCCC[C@@H]1SC[C@@H]2NC(=O)N[C@@H]21)NCCCCCCOC(=O)Nc1cc(CNCCS)nc(CNCCS)c1 | 78% | – | – | – |
| CN(C)c1cc(CNCCSSc2ccccc2[N+](=O)[O-])nc(CNCCSSc2ccccc2[N+](=O)[O-])c1 | 89% | Metabolite_Detected | 80 | inactive |
| O=[N+]([O-])c1ccccc1SSCCNCc1cccc(CNCCSSc2ccccc2[N+](=O)[O-])c1 | inactive | Metabolite_Detected | – | – |
| O=[N+]([O-])c1ccccc1SSCCNCc1cccc(CNCCSSc2ccccc2[N+](=O)[O-])n1 | 84% | Metabolite_Detected | 76 | – |
| CC(C)=CCC/C(C)=C/CC/C(C)=C/COC(=O)Nc1cc(CNCCS)nc(CNCCS)c1 | inactive | – | – | – |
| O=[N+]([O-])c1ccccc1S | inactive | – | – | 24% |
| Sc1ccccc1NCc1ccccn1 | inactive | – | – | – |
